# Assay outcomes deposited in PubChem by The Scripps Research Institute Molecular Screening Center.
# GSTO1 counter – blocks human GSTO1 in RBBP9 counter-screen; P78417; recombinant GSTO1, activity-based probe fluorescence polarization; inhibition, % at 5.96 µM; 300,000 tested, 1.1% active;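 active means inhibition above the campaign mean inhibition plus 3 SD, cut at about 35% in these data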;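 further: 0% = GSTO1-1 with DMSO and 100% = wells lacking GSTO1-1 enzyme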
# PAD4 inh – blocks human protein arginine deiminase 4; Q9UM07; recombinant PAD4, RCA probe fluorescence polarization; inhibition, % at 6.36 µM; 330,000 tested, 0.41% active;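 active means percent inhibition above a cutoff equal to the mean of all tested compounds plus 3 SD, cut at about 15% in these data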;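 further: 0% = PAD4 with RCA probe and DMSO and 100% = probe without PAD4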
# PME-1 inh – blocks human protein phosphatase methylesterase 1. AID 2130. 320,000 tested, 0.53% active. Q9Y570. inhibition, % at 5.9 µM. recombinant PME-1, FP-Rh probe fluorescence polarization;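 active means inhibition above the campaign mean of all compounds plus 3 SD, cut at about 26% in these data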;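 further: competitive labeling of PME-1 active site by serine hydrolase directed probe; 0% = PME-1 with DMSO and 100% = wells lacking PME-1 enzyme; inhibitors block probe labeling so polarization falls and inhibition rises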
# Fam108B counter – Fam108B inhibition, counter-screen for RBBP9 inhibitors | 300,000 tested, 0.33% active | inhibition, % at 9.51 µM | recombinant Fam108B, FP-Rh probe fluorescence polarization;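 active means inhibition above the screen mean inhibition plus 3 SD, computed separately per campaign, cut at about 18% in these data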;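 further: inhibitors lower polarization as less probe binds the enzyme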
# RBBP9 inh – blocks human serine hydrolase RBBP9; O75884; recombinant RBBP9, FP-Rh probe fluorescence polarization; inhibition, % at 7.94 µM; 220,000 tested, 0.2% active; AID 1515;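 active means inhibition above the campaign mean of all tested compounds plus 3 SD, cut at about 14% in these data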;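 further: plate controls were DMSO wells with RBBP9 for no effect and wells lacking RBBP9 protein for full effect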
#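 Measured by – fluorescence polarization · Test system – RBBP9 protein · Input – 2.5 µM RBBP9 dispensing solution, before mixing · Measure – percent inhibition from mP, scaled between DMSO and no-protein wells · Benchmarks – DMSO-treated enzyme wells and wells lacking RBBP9 · Times – preincubation 30 min plus labeling 45 min at 25 °C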
# PRMT1 inh – PRMT1 (human) inhibition, primary screen | Q99873 | recombinant PRMT1, activity-based probe fluorescence polarization | inhibition, % at 2.79 µM | 370,000 tested, 1.3% active;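 active means inhibition above about 21% made by adding two undisclosed values, limit read from the data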
# Target sequence (Q99873 whole entry, looked up): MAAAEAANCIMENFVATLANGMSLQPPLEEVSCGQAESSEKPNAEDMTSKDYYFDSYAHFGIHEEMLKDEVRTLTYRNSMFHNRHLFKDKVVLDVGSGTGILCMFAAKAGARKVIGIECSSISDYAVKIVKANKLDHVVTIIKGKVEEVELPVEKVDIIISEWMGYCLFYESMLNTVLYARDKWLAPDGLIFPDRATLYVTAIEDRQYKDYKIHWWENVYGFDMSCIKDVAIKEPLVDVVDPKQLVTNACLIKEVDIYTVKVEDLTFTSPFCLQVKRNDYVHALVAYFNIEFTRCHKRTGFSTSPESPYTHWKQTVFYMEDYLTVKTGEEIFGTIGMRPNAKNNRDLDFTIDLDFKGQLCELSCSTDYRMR
# Active calls of the source: *; . = not tested or not shown. A selection: hits, their analogues and other compounds. The true share with any hit is near 2.3%.
SMILES,GSTO1 counter,PAD4 inh,PME-1 inh,Fam108B counter,RBBP9 inh,PRMT1 inh
Oc1ccc(NCc2cccc(OCc3ccc(F)cc3)c2)cc1,77*,-2,19,9,-1,7
CCOC(=O)c1cc(-c2ccc(N3CCOCC3)cc2)nn1-c1ccc(F)cc1F,11,-6,-3,-3,-3,2
O=C(COc1cc(F)ccc1[N+](=O)[O-])Nc1cccc(Br)c1,0,-5,-4,-8,-10,-1
COc1ccc(NC(=O)c2ccc([N+](=O)[O-])s2)c([N+](=O)[O-])c1,55*,-1,1,3,0,2
COc1cc2c(cc1OC)CN(CC(=O)Nc1ccc(Cl)c(S(=O)(=O)N(C)C)c1)CC2,3,-5,40*,-3,-3,.
O=C1c2cccc3c([N+](=O)[O-])ccc(c23)C(=O)N1c1ccc(Cl)cn1,-55,5,28*,7,-7,10
O=C(NNc1c2ccccc2nc2ccccc12)c1ccc(O)cc1,-6,-2,49*,8,-6,-1
CCCCN(C)CCn1c(=S)[nH]c2ccc(N3CCOCC3)cc2c1=O,5,-1,-12,-7,2,24*
CCN1C[C@@H]2[C@@H]3C(=O)N(C)C(=O)[C@@H]3[C@](Cc3ccccc3)(C1=O)N2C(=O)c1ccc(C)cc1,.,.,.,.,.,1
COc1ccc(Cc2c(-c3ccccc3)nc3ccc(Cl)cn23)c(C)c1,.,.,.,.,.,-2
Cc1cnc(C(=O)OCC(=O)c2ccc(F)c(F)c2)cn1,0,-3,2,3,.,3
COc1ccc(C2/C=C\CN(C(=O)Nc3ccccc3)CC(=O)N2Cc2ccc(F)cc2)cc1 (centres undefined),36*,2,-3,4,.,1
Oc1ccc(-c2cnc(-c3ccc(O)cc3)nc2)cc1,-17,-1,36*,-7,.,1
Cc1cccc(N2CC(C(=O)O)CC2=O)c1 (centres undefined),-1,1,-1,0,8,-1
Cc1c(C(=O)O)cccc1-c1ccc(/C=N/Nc2ccc(Br)cc2)o1,2,-4,29*,7,-4,4
COc1ccc(C(c2c(O)ccc3ccccc23)N2CCOCC2)c(OC)c1 (centres undefined),-16,-1,-3,2,-36,67*
COc1ccccc1CN1CCN(Cc2nc(-c3ccccc3)no2)CC1,8,-2,-5,2,-8,-6
Cc1cccc(C)c1NC(=O)C1c2ccccc2OCC(=O)N1CCc1ccccc1 (centres undefined),.,.,.,.,.,3
Cc1cccc(Nc2nc(N)nc(CCl)n2)c1C,65*,3,-1,-1,5,-1
O=S(=O)(O)c1cccc2cccc(Nc3ccccc3)c12,38*,2,9,8,.,25*
Cc1nc2ccc(S(=O)(=O)N3CCCCC3)cc2s1,7,-2,1,4,.,0
Cc1ccc(Sc2cc(C)nc(-c3ccccn3)n2)cc1,12,1,2,0,-3,-4
CCC1=C/C(=C/c2sc3ccccc3[n+]2CC)CC(C)(C)C1,-4,-4,2,1,-4,37*
CCN(CC)CCCNC(=O)c1ccccc1C,7,4,5,3,6,-3
COc1ccccc1CNC(=O)c1ccc(OCc2c(C)noc2C)c(OC)c1,3,4,0,-1,-5,-2
Cc1cc(C)c(S(=O)(=O)N2CCCOC2CNC(=O)C(=O)NCCC2=CCCCC2)c(C)c1 (centres undefined),0,0,-1,-5,-5,0
O=[N+]([O-])c1ccc2c(c1)-c1ccccc1C2O (centres undefined),.,.,.,.,.,36*
CC[n+]1ccc(/C=C2\Sc3ccccc3N2CCCS(=O)(=O)[O-])c2ccccc21,2,-4,-4,-1,-4,2
